High-throughput results deposited in PubChem BioAssay by The Scripps Research Institute Molecular Screening Center.
A selection: hits, their analogues and other compounds. The true share with any hit is near 2.8%.
PAFAH1B2 inh = PAFAH1B2 (human) inhibition. recombinant PAFAH1B2, FP-rhodamine activity probe, fluorescence polarization. inhibition, % at 3.39 µM. actives 1.2% (n = 340,000). AID 492953;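 active means inhibition above the mean of all tested compounds plus 3 SD, cut at about 24% in these data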
ARFGAP1 inhibitor = inhibits rat ARF GTPase activating protein 1 | Q62848 | Arfgap1-stimulated ARF1 GTP hydrolysis, GDP FP detection | inhibition, % at 16.5 µM | actives 0.26% (n = 360,000) | AID 651572;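 active means inhibition above a per-plate limit, mean inhibition of low control wells plus 3 SD, cut at about 25% in these data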
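Material: truncated rat Arfgap1 GAP domain; Incubation: compound-enzyme preincubation 20 min, reaction 120 min, detection 60 min, 25 °C; Read-out: percent inhibition of Arfgap1-stimulated GTP hydrolysis; Technique: FP, GDP Alexa 633 tracer displaced from anti-GDP antibody, 620/688 nm; Controls: No-Arfgap1 wells (100%) versus DMSO full-reaction wells (0%); Replication: single well per compound.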
pPAFAH FP inh = pPAFAH (human) enzyme inhibition. Q13093. recombinant pPAFAH, FP-rhodamine probe fluorescence polarization. inhibition, % at 3.39 µM. actives 1.5% (n = 330,000). AID 463082;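 active means inhibition above the mean inhibition across the screen plus 3 SD, cut at about 25% in these data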;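 further: inhibitors block binding of the rhodamine activity-based probe so polarization drops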
Target sequence (Q13093 whole entry, looked up): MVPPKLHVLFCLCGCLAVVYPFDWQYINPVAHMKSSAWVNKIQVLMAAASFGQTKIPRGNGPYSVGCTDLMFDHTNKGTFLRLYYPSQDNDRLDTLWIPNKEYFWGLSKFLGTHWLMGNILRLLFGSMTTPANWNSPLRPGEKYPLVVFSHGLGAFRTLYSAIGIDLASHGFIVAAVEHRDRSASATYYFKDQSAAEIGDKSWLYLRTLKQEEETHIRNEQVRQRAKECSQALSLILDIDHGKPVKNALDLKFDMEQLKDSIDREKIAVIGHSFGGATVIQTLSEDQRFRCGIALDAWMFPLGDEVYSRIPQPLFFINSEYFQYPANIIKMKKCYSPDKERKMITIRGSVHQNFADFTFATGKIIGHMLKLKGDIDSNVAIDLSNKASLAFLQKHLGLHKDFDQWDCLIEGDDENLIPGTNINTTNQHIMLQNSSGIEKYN
ASAP1 inh = ASAP1 ArfGAP inhibition; ASAP1-stimulated ARF1 GTP hydrolysis, GDP FP detection; inhibition, % at 16.5 µM; actives 0.19% (n = 360,000); AID 624377; in the data active means inhibition above about 25%
PAFAH1B3 inh = PAFAH1B3 (human) inhibition; actives 0.28% (n = 340,000); recombinant PAFAH1B3, FP-rhodamine probe, fluorescence polarization; AID 492972; inhibition, % at 3.39 µM; Q15102;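 active means inhibition above the screen-wide average of all tested compounds plus 3 SD, cut at about 25% in these data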
PAFAH2 inh = inhibitors of human PAFAH2; Q99487; recombinant PAFAH2, FP-rhodamine activity probe, fluorescence polarization; inhibition, % at 3.39 µM; actives 0.99% (n = 340,000); AID 492956;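 active means inhibition above the mean over all tested compounds plus 3 SD, cut at about 30% in these data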;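 further: inhibitors block probe labeling of enzyme so polarization drops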
pPAFAH FP conf = confirmation of human plasma PAF acetylhydrolase (pPAFAH) inhibitors; actives 72% (n = 2,300); recombinant pPAFAH, FP-Rh probe fluorescence polarization; shares compounds with pPAFAH FP inh; inhibition, % at 3.39 µM;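 active means mean inhibition of the triplicate above the hit cutoff set for the earlier primary screen, cut at about 25% in these data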
Hits are given with their value; i = inactive; nt = no result given.

SMILES	PAFAH1B2 inh	ARFGAP1 inhibitor	pPAFAH FP inh	ASAP1 inh	PAFAH1B3 inh	PAFAH2 inh	pPAFAH FP conf
CC(NC(=O)Cn1cc([N+](=O)[O-])cn1)c1ccc(C(C)(C)C)cc1 (centres undefined)	i	i	i	i	i	i	nt
COc1ccc(-c2nnnn2C)cc1S(=O)(=O)Nc1ccc(C)cc1C	i	i	i	i	i	i	nt
CCCCc1n[nH]c(=S)n1Cc1ccccc1	i	i	i	i	i	i	nt
O=C(COC(=O)c1ccc(NS(=O)(=O)c2cccs2)cc1)NCc1ccco1	i	nt	42	nt	i	40	29
COC(=O)c1cc(C)sc1NC(=O)CN1CCN(C(=O)c2ccco2)CC1	i	i	i	i	i	i	nt
Cc1ccc(C(=O)OCC(=O)Nc2ccc(C)c(S(=O)(=O)N3CCCCC3)c2)o1	nt	i	nt	i	nt	nt	nt
COc1ccc(C(=O)NC=C2C(=O)OC(C)(C)OC2=O)cc1	i	i	i	i	i	i	nt
O=C(c1ccccc1)c1ccc(OC(=O)N2CCOCC2)cc1	i	i	52.3	i	i	35.0	53.3
Cc1ccc(OC(C)C(=O)N2CC(=O)Nc3ccccc32)cc1 (centres undefined)	i	i	i	i	i	i	nt
O=C(CSc1nnc(SCc2ccccc2)s1)N/N=C/C=C/c1ccco1	i	i	44	i	i	i	40
CCN(CC)C(=O)c1ncn2c1C(=O)NC[C@H]2C	nt	i	nt	i	nt	nt	nt
CC(C)(C)c1ccc(Oc2cccc(C3CC(=O)C(C4NCCc5ccccc54)C(=O)C3n3cncn3)c2)cc1 (centres undefined)	i	i	41	i	i	i	i
Cn1c(=O)c(Nc2ccc(O)cc2)c2c3c(cccc31)C(=O)c1ccccc1-2	i	i	41	i	i	i	40
Cc1cccc(-n2c(SCC(=O)Nc3ncc(Cl)cc3Cl)nc3ccccc32)c1	i	i	i	i	i	i	nt
O=C(COC(=O)Cc1ccc(Br)cc1)NCC1CCCCC1	i	i	31	i	i	i	nt
CSc1ccc(C2NN=C(c3ccccc3)S2)cc1 (centres undefined)	nt	i	i	i	nt	nt	nt
CCc1ccc(Oc2cc(C)nc(N)n2)cc1	i	i	i	i	i	i	nt
O=C(c1ccccc1F)N1CCCC(N2CCN(Cc3ccc4c(c3)OCO4)CC2)C1 (centres undefined)	nt	i	nt	i	nt	nt	nt
CCCCCCn1cc(CN2CC(N3CCN(CCN(C)C)CC3)CS2(=O)=O)nn1 (centres undefined)	nt	i	nt	i	nt	nt	nt
Cc1ccc(N=C(NO)c2nonc2N)c(C)c1	i	i	i	i	i	i	nt
O=C(Oc1c(Cl)cc(Cl)c2cccnc12)N1CCOCC1	i	i	i	i	i	i	nt
O=C1c2ccc(-c3ccc(F)cc3OCc3ccccc3)cc2S(=O)(=O)c2cccc(C(=O)N3CCN(c4ncc(Br)cn4)CC3)c21	i	i	43	i	i	i	32
CC(C)Cn1c(=O)c(C(=O)NCc2ccccn2)c(O)c2ccccc21	i	i	55.7	i	i	i	i
O=C(Oc1ccnc2cc(Cl)ccc12)N1CCOCC1	i	i	40	i	i	i	37
CC(=O)NC(c1cccs1)c1cc([N+](=O)[O-])c2cccnc2c1O (centres undefined)	i	i	49	i	i	i	46
SMILES	PAFAH1B2 inh	ARFGAP1 inhibitor	pPAFAH FP inh	ASAP1 inh	PAFAH1B3 inh	PAFAH2 inh	pPAFAH FP conf
CCn1c(=O)c(C(=O)NCc2ccccc2)c(O)c2ccccc21	i	i	i	i	i	i	nt
Cc1cc(C)n2c(SC/C(O)=C(\C#N)c3nc4ccccc4[nH]3)nnc2n1	i	i	35	i	i	i	i
N#Cc1c(N2CCCC(O)C2)nc(N)c2c(N)nc3c(c12)CC(=O)N3C12CC3CC(CC(C3)C1)C2 (centres undefined)	46	i	45	i	51	46	i
O=C(Nc1cc([N+](=O)[O-])ccc1O)c1cccc([N+](=O)[O-])c1	i	i	i	i	i	i	nt
Cc1ccc(C(=O)Oc2oc(-c3ccccc3)nc2C=Nc2ccc(N(C)C)cc2)cc1	i	i	i	i	i	i	nt
O=C(N/N=C/c1ccccn1)c1sc2ccccc2c1Cl	i	i	i	i	i	i	nt
Cc1c(C(=O)NNC(=O)c2ccccc2O)oc2ccc(Br)cc12	i	i	58	i	i	i	70
